We go through 17 molecules from ChEMBL document CHEMBL1156851, “Practical and efficient synthesis of pyrano[3,2-c]pyridone, pyrano[4,3-b]pyran and their hybrids with nucleoside as potential antiviral and antileishmanial agents” (Bioorg Med Chem Lett, 2010).

Series [1] concerns Human betaherpesvirus 5. Put plainly: Antiviral activity against Cytomegalovirus AD169 infected in HEL cells assessed as reduction of viral plaque formation. It is filed as functional, organism-based. As to conditions: Human betaherpesvirus 5, AD169, HEL.
The subject of series [2] is Human betaherpesvirus 5. In words: Antiviral activity against Cytomegalovirus Davis infected in HEL cells assessed as reduction of viral plaque formation. Type of series: functional, organism-based. As to conditions: Human betaherpesvirus 5, Davis.
The test system of series [3] is Leishmania donovani. Put plainly: Antileishmanial activity against Leishmania donovani promastigotes. Type of series: functional, organism-based.
Series [4] has as its system Human alphaherpesvirus 3. In words: Antiviral activity against thymidine kinase expressing Varicella Zoster Virus OKA infected in HEL cells assessed as reduction of viral plaque formation. It is filed as functional, organism-based. As to conditions: Human alphaherpesvirus 3, OKA.
The subject of series [5] is Human alphaherpesvirus 3. In words: Antiviral activity against thymidine kinase deficient Varicella zoster virus 07/1 infected in HEL cells assessed as reduction of viral plaque formation. Type of series: functional, organism-based. As to conditions: Human alphaherpesvirus 3, 07/1, HEL.
The nature of series [6]: Cytotoxicity against HEL cells assessed as microscopically detectable alteration of cell morphology. Type of series: cell-based. As to conditions: human. An outline of the steps: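 Cells are examined under the microscope after exposure. MCC is the minimum concentration that causes a microscopically detectable change in cell morphology.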
Series [7] is described as follows: Cytotoxicity against HEL cells assessed as reduction of cell growth. It is filed as cell-based. As to conditions: human.

Usually pEC50 stands for the negative decadic logarithm of the EC50, by convention in mol/L. One may read the pIC50 as the negative decadic logarithm of the IC50, by convention in mol/L. A word on the CC50: it is the concentration at which the toxic effect on the cells reaches its halfway point.

pEC50, pIC50: −log10 of the molar value.

Regarding `CC(=O)OC[C@H]1O[C@@H](n2cc(C(c3c(O)cc(C)n(C)c3=O)c3c(O)cc(C)n(C)c3=O)c(=O)[nH]c2=O)C[C@@H]1OC(C)=O`, the pEC50 in series [1] was less than 4.00; in series [2], less than 4.00; in series [4], 4.32; in series [5], less than 4.00. In series [3], this molecule had a pIC50 of less than 3.70. Also, the MCC in series [6] was more than 100 µM. In series [7], the CC50 is 20 µM.

For the molecule `CCn1c(C)cc2c(c1=O)C(c1cn([C@H]3C[C@H](O)[C@@H](CO)O3)c(=O)[nH]c1=O)C(C#N)=C(N)O2` (stereo not given in full), the pEC50 was less than 4.00 in series [1], less than 4.00 in series [2], 4.15 in series [4] and less than 4.00 in series [5]. Besides, the pIC50 in series [3] is less than 3.70. Further, the MCC in series [6] is more than 100 µM. Besides, in series [7], the CC50 was more than 100 µM.

Regarding `CC(=O)OC[C@H]1O[C@@H](n2cc(C(c3c(O)cc(C)oc3=O)c3c(O)cc(C)oc3=O)c(=O)[nH]c2=O)C[C@@H]1OC(C)=O`, the pEC50 in series [1] was less than 4.00; in series [2], less than 4.00; in series [4], 4.40; in series [5] it was 4.31. The pIC50 in series [3] was less than 3.70. Besides, the MCC in series [6] was more than 100 µM. Moreover, the CC50 in series [7] stood at 3.8 µM.

For the molecule `CC(=O)OC[C@H]1O[C@@H](n2cc(C(c3c(O)cc(C)[nH]c3=O)c3c(O)cc(C)[nH]c3=O)c(=O)[nH]c2=O)C[C@@H]1OC(C)=O`, the pEC50 in series [1], in series [2], in series [4] and in series [5] was less than 4.00 throughout. Moreover, the pIC50 in series [3] was less than 3.70. In addition, the MCC in series [6] is more than 100 µM. Further, the CC50 in series [7] came out at 36.9 µM.

`CC(=O)OC[C@H]1O[C@@H](n2cc(C3C(C#N)=C(N)Oc4cc(C)n(C)c(=O)c43)c(=O)[nH]c2=O)C[C@@H]1OC(C)=O` (stereo not given in full): the pEC50 in series [1], in series [2], in series [4] and in series [5] was less than 4.00 throughout. This molecule also showed a pIC50 in series [3] of less than 3.70. The MCC in series [6] was more than 100 µM. The CC50 in series [7] was more than 100 µM.

With `CCn1c(C)cc2c(c1=O)C(c1cn([C@H]3C[C@H](OC(C)=O)[C@@H](COC(C)=O)O3)c(=O)[nH]c1=O)C(C#N)=C(N)O2` (stereo not given in full), the pEC50 in series [1], in series [2], in series [4] and in series [5] was less than 4.00 throughout. The same molecule gave a pIC50 in series [3] of less than 3.70. For the same molecule, the MCC in series [6] was more than 100 µM. For the same molecule, the CC50 in series [7] was more than 100 µM.

With `Cc1cc2c(c(=O)n1C)C(c1cn([C@H]3C[C@H](O)[C@@H](CO)O3)c(=O)[nH]c1=O)C(C#N)=C(N)O2` (stereo not given in full), the pEC50 in series [1] was less than 4.00; in series [2], less than 4.00; in series [4], 4.13; in series [5], less than 4.00. Also, the pIC50 in series [3] was less than 3.70. For the same molecule, the MCC in series [6] is more than 100 µM. Further, in series [7], the CC50 was more than 100 µM.

Consider `Cc1cc(O)c(C(c2cn([C@H]3C[C@H](O)[C@@H](CO)O3)c(=O)[nH]c2=O)c2c(O)cc(C)oc2=O)c(=O)o1`, for which the pEC50 is 4.70 in series [1], 4.70 in series [2], 6.22 in series [4] and 5.58 in series [5]. In series [3], this molecule had a pIC50 of less than 3.70. The MCC in series [6] is more than 100 µM. Further, in series [7], the CC50 was determined as 1.8 µM.

Regarding `Cc1cc2c(c(=O)o1)C(c1cn([C@H]3C[C@H](O)[C@@H](CO)O3)c(=O)[nH]c1=O)C(C#N)=C(N)O2` (stereo not given in full), the pEC50 in series [1] is 4.26; in series [2], 4.26; in series [4], 5.74; in series [5], 5.28. The pIC50 in series [3] is less than 3.70. Also, in series [6], the MCC was more than 100 µM. In series [7], the CC50 was 3.3 µM.

On to `Cc1cc(O)c(C(c2cn([C@H]3C[C@H](O)[C@@H](CO)O3)c(=O)[nH]c2=O)c2c(O)cc(C)[nH]c2=O)c(=O)[nH]1`, for which the pEC50 was 4.35 in series [1], less than 4.00 in series [2], 6.49 in series [4] and 5.78 in series [5]. This molecule showed a pIC50 in series [3] of 4.36. Moreover, the MCC in series [6] is more than 100 µM. For the same molecule, in series [7], the CC50 was found to be 2.1 µM.

As to `CC(=O)OC[C@H]1O[C@@H](n2cc(C3C(C#N)=C(N)Oc4cc(C)[nH]c(=O)c43)c(=O)[nH]c2=O)C[C@@H]1OC(C)=O` (stereo not given in full), the pEC50 was less than 4.00 in series [1], less than 4.00 in series [2], 4.00 in series [4] and less than 4.00 in series [5]. In series [3], this molecule had a pIC50 of 3.85. Further, the MCC in series [6] was more than 100 µM. In addition, the CC50 in series [7] is more than 100 µM.

As for `CC(=O)OC[C@H]1O[C@@H](n2cc(C3C(C#N)=C(N)Oc4cc(C)oc(=O)c43)c(=O)[nH]c2=O)C[C@@H]1OC(C)=O` (stereo not given in full), the pEC50 in series [1] is less than 4.00; in series [2], less than 4.00; in series [4], 4.32; in series [5] it was less than 4.00. Moreover, in series [3], the pIC50 is less than 3.70. Besides, the MCC in series [6] is more than 100 µM. For the same molecule, in series [7], the CC50 stood at 8.9 µM.

As for `Cc1cc(O)c(C(c2cn([C@H]3C[C@H](O)[C@@H](CO)O3)c(=O)[nH]c2=O)c2c(O)cc(C)n(C)c2=O)c(=O)n1C`, the pEC50 in series [1] is 4.26; in series [2], less than 4.00; in series [4], 5.66; in series [5], 4.78. In series [3], the pIC50 was less than 3.70. The MCC in series [6] is more than 100 µM. The CC50 in series [7] is 7.7 µM.

For the molecule `Cc1cc2c(c(=O)[nH]1)C(c1cn([C@H]3C[C@H](O)[C@@H](CO)O3)c(=O)[nH]c1=O)C(C#N)=C(N)O2` (stereo not given in full), the pEC50 in series [1] was less than 4.00; in series [2], less than 4.00; in series [4], 4.25; in series [5], less than 4.00. In addition, the pIC50 in series [3] is 4.97. In series [6], the MCC is more than 100 µM. In series [7], the CC50 is more than 100 µM.

On to `Nc1nc2c(ncn2COCCO)c(=O)[nH]1` [ACYCLOVIR], for which the pEC50 in series [4] is 6.08. For the same molecule, the MCC in series [6] was more than 1780 µM. In addition, the CC50 in series [7] was determined as 1780 µM.

For `Nc1ccn(C[C@@H](CO)OCP(=O)(O)O)c(=O)n1` [CIDOFOVIR], in series [2], the pEC50 is 6.05. For the same molecule, the MCC in series [6] was more than 1270 µM. Also, the CC50 in series [7] is 175 µM.

For `N=C(N)c1ccc(OCCCCCOc2ccc(C(=N)N)cc2)cc1` [PENTAMIDINE], the pIC50 in series [3] was 5.19.
